This is an account of results in ChEMBL document CHEMBL4373708 (J Med Chem, 2019).

Activity calls are given as the source filed them. The calls are words filed in the database; no cut-off is given here. A value given as a limit tells only on which side of the number the result lay.

Series [1] can be described thus: Cmax in mouse at 5 mg/kg, po by LC-MS analysis. Type of series: ADME, organism-based. Also on record: dose 5 mg/kg, route oral. Particulars: in vivo. The procedure, abridged: (§1)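 Single intraperitoneal or oral dose in mice at 5 mg/kg (vehicle: saline with 5% DMSO and 10% Kolliphor HS 15) or 10 mg/kg (vehicle: PBS with 5% DMSO and 20% (2-hydroxypropyl)-β-cyclodextrin). Blood taken by retroorbital puncture at set times, serum separated by centrifugation at 4000 g for 20 min at 24 °C, compound quantified by LC/MS.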

Series [2] is described as follows: Drug uptake in mouse serum at 5 mg/kg, po or ip measured after 16 hrs by LC-MS analysis. Type of series: ADME, organism-based. To be noted: in vivo. The procedure, abridged:
as §1

In series [3] the test system is Mus musculus. Put plainly: Anti-absorptive activity in loperamide-induced CD-1 mouse model of constipation assessed as improvement in fecal pellet number at 5 mg/kg, po administered via gavage for 1 hr prior to loperamide challenge and measured after 3 hrs. Type of series: functional, organism-based. The procedure, abridged:
(§2)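 Female CD1 mice aged 8–10 weeks were gavaged with 5 mg/kg compound or vehicle 1 h before ip loperamide (0.3 mg/kg in 5% ethanol/PBS). Mice were kept singly in metabolic cages and stool collected for 3 h. Total weight and pellet number were recorded; water content = (wet−dry)/wet after drying at 80 °C for 24 h. Mean ± S.E.M., 4-6 mice per group.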

The subject of series [4] is Mus musculus. Put plainly: Anti-absorptive activity in loperamide-induced CD-1 mouse model of constipation assessed as improvement in stool weight at 5 mg/kg, po administered via gavage for 1 hr prior to loperamide challenge and measured after 3 hrs. Type of series: functional, organism-based. The procedure, abridged: as §2
Series [5] in a line: AUC in mouse at 5 mg/kg, ip by LC-MS analysis. Type of series: ADME, organism-based. To be noted: in vivo. The procedure, abridged: as §1
The test system of series [6] is Mus musculus. The experiment in a line: Anti-absorptive activity in loperamide-induced CD-1 mouse model of constipation assessed as improvement in stool water content at 5 mg/kg, po administered via gavage for 1 hr prior to loperamide challenge and measured after 3 hrs. Type of series: functional, organism-based. The procedure, abridged:
as §2

A short description of series [7]: AUC in mouse at 5 mg/kg, po by LC-MS analysis. Type of series: ADME, organism-based. Particulars: in vivo. The procedure, abridged: as §1
A short description of series [8]: Tmax in mouse at 5 mg/kg, po by LC-MS analysis. Type of series: ADME, organism-based. Particulars: in vivo. The procedure, abridged: as §1
The target in series [9] is T1, Solute carrier family 26 member 9 (Homo sapiens) (UniProt Q7LBE3).
T1 sequence (whole entry): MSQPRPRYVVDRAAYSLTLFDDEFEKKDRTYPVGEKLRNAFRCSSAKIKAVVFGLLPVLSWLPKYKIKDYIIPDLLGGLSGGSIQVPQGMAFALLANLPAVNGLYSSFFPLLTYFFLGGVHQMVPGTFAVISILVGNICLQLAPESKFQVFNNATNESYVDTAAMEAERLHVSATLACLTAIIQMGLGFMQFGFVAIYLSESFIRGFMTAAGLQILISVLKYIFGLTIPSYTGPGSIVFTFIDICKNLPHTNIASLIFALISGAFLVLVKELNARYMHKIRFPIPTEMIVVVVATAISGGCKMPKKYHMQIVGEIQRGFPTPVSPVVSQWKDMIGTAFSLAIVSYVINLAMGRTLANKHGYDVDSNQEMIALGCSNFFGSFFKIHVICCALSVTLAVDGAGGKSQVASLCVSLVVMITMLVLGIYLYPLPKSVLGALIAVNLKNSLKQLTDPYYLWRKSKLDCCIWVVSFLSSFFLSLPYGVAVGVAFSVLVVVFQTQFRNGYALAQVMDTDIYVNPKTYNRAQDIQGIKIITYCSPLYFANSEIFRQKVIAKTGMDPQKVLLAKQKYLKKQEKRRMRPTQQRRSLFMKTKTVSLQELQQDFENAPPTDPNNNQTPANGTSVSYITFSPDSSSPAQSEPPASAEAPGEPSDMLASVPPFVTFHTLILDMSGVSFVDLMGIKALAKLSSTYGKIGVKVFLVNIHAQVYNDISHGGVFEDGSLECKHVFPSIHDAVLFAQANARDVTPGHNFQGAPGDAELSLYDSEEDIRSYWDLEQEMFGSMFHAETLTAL
The experiment in a line: Inhibition of human slc26a9 expressed in FRT cells co-expressing EYFP-H148Q/I152L/F46L assessed as reduction in protein-mediated chloride/iodide exchange at 10 uM preincubated for 10 mins followed by NaI-substituted PBS addition and measured by YFP-based fluorescence assay. Type of series: cell-based. The procedure, abridged: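 FRT cells expressing the given slc26 transporter plus EYFP-H148Q/I152L/F46L were preincubated 10 min with 0 or 10 µM compound in PBS. Iodide-substituted PBS was then added (140 mM NaCl replaced by NaI). The rate of YFP fluorescence quenching gave chloride/iodide exchange.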

The nature of series [10]: Cmax in mouse at 5 mg/kg, ip by LC-MS analysis. More on the design: dose 5 mg/kg, route intraperitoneal. Particulars: in vivo. Type of series: ADME, organism-based. The procedure, abridged:
as §1

Series [11] can be described thus: Tmax in mouse at 10 mg/kg, po by LC-MS analysis. To be noted: in vivo. Type of series: ADME, organism-based. The procedure, abridged:
as §1

The nature of series [12]: Toxicity in CD-1 mouse assessed as effect on stool weight at 10 mg/kg, po administered via gavage for 1 hr. Type of series: organism-based. To be noted: in vivo. The procedure, abridged: (§3)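 Female CD1 mice aged 8–10 weeks without loperamide: 10 mg/kg compound or vehicle (PBS with 5% DMSO and 20% (2-hydroxypropyl)-β-cyclodextrin) by gavage, 1 h before ip injection of loperamide vehicle (5% ethanol in PBS). Mice were caged singly in metabolic cages and stool collected 3 h for weight, pellet count and water content (dried 80 °C, 24 h).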

A short description of series [13]: AUC in mouse at 10 mg/kg, po by LC-MS analysis. Particulars: in vivo. Type of series: ADME, organism-based. The procedure, abridged: as §1
Series [14] has as its system Mus musculus. Put plainly: Anti-absorptive activity in loperamide-induced CD-1 mouse model of constipation assessed as improvement in stool weight at 3 mg/kg, po administered via gavage for 1 hr prior to loperamide challenge and measured after 3 hrs. Type of series: functional, organism-based. The procedure, abridged:
(§4)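 Mice were held singly in metabolic cages with food and water. Stool was collected 3 h for weight and pellet count; water content = (wet−dry)/wet after drying 24 h at 80 °C. 5-8 mice/group, one-way ANOVA with Newman-Keuls.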

The subject of series [15] is Mus musculus. The experiment in a line: Anti-absorptive activity in loperamide-induced CD-1 mouse model of constipation assessed as stool hydration at 1 mg/kg, po administered via gavage for 1 hr prior to loperamide challenge and measured after 3 hrs relative to control. Type of series: functional. The procedure, abridged: as §4
The nature of series [16]: Cmax in mouse at 10 mg/kg, po by LC-MS analysis. Particulars: in vivo. Also on record: dose 10 mg/kg, route oral. Type of series: ADME, organism-based. The procedure, abridged: as §1
The subject of series [17] is Mus musculus. Put plainly: Anti-absorptive activity in loperamide-induced CD-1 mouse model of constipation assessed as improvement in fecal pellet number at 3 mg/kg, po administered via gavage for 1 hr prior to loperamide challenge and measured after 3 hrs. Type of series: functional, organism-based. The procedure, abridged:
as §4

The nature of series [18]: Cmax in mouse at 10 mg/kg, ip by LC-MS analysis. Type of series: ADME, organism-based. To be noted: in vivo. More on the design: dose 10 mg/kg, route intraperitoneal. The procedure, abridged:
as §1

The nature of series [19]: Tmax in mouse at 10 mg/kg, ip by LC-MS analysis. Type of series: ADME, organism-based. To be noted: in vivo. The procedure, abridged:
as §1

Series [20] can be described thus: Toxicity in CD-1 mouse assessed as effect on stool water content at 10 mg/kg, po administered via gavage for 1 hr. Type of series: organism-based. Particulars: in vivo. The procedure, abridged:
as §3

Series [21] in a line: AUC in mouse at 10 mg/kg, ip by LC-MS analysis. Particulars: in vivo. Type of series: ADME, organism-based. The procedure, abridged:
as §1

Series [22] is described as follows: Drug level in mouse serum at 10 mg/kg, po or ip measured after 72 hrs by LC-MS analysis. To be noted: read-out: Drug uptake. Type of series: ADME, organism-based. The procedure, abridged:
as §1

Series [23] concerns Mus musculus. The experiment in a line: Anti-absorptive activity in loperamide-induced CD-1 mouse model of constipation assessed as improvement in stool water content at 3 mg/kg, po administered via gavage for 1 hr prior to loperamide challenge and measured after 3 hrs. Type of series: functional, organism-based. The procedure, abridged:
as §4

The nature of series [24]: Toxicity in CD-1 mouse assessed as effect on fecal pellet number at 10 mg/kg, po administered via gavage for 1 hr. Type of series: organism-based. To be noted: in vivo. The procedure, abridged:
as §3

Turning to `Cc1c(CC(=O)O)c(=O)oc2c(C)c(OCc3cccc(C(F)(F)F)c3)ccc12`, the Cmax in series [1] stood at 12.9 µM; in [10] it was 70.2 µM. The Drug uptake entry in series [2] is listed as “Active”. The outcome in series [3], in series [4] and in [6] was Active. The figures for the AUC in [5] and in [7] were 418 µM·h and 69 µM·h, respectively. In series [8], the Tmax was 48 min. Also, the inhibition entry in [9] was “inactive”.
As for `Cc1c(CC(=O)O)c(=O)oc2c(C)c(OCc3cccc(I)c3)ccc12`, the Tmax was 390 min in series [11] and 30 min in series [19]. For the same compound, the Activity result is “Non-Toxic” in [12], above 50% in series [15], “Non-Toxic” in [20] and “Non-Toxic” in [24]. For the same compound, the results for the AUC in [13] and in [21] were 130 µM·h and 331 µM·h, respectively. The result in series [14], in [17] and in series [23] was Active. Further, the values for the highest concentration (Cmax) in series [16] and in [18] were 4.7 µM and 29.1 µM, respectively. Further, in [22], the concentration at 72 h turned out to be 1 µM. For the same compound, the inhibition result in series [9] is “inactive”.
